Calls of active or inactive are those of the source. The calls are words filed in the database; no cut-off is given here.
Assays:
[1] = Drug metabolism in human liver microsomes assessed as 1-[4-[(4-chlorophenyl)methyl]piperazin-1-yl]-2-methyl-2-[[5-(trifluoromethyl)-2-pyridyl]sulfonyl]propan-1-one formation at 1 ug/ml after 10 to 60 mins by LC-MS/MS analysis; assay type: ADME, Microsome
[2] = Cytotoxicity against immortal human HaCaT cells assessed as reduction in cell viability at 50 ug/ml after 24 hrs by CCK-8 assay relative to control; assay type: cell-based; conditions: read-out: INH
Procedure, shortened: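 HeLa 229 and HaCaT cells in DMEM with 10% FBS and 1% penicillin/streptomycin, 37 °C, 5% CO2, seeded at 5000 cells/well. Next day treated with 50 μg/mL in triplicate, with matching DMSO controls. After 24 h, CCK-8 added for 2 h; corrected absorbance read at 450 nm.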

Chlamydia trachomatis [3] = assay: Bacteriostatic activity against Chlamydia trachomatis Serovar LGV-L2 infected in Hep2 cells assessed as loss of inclusion morphology at 50 ug/ml treated at 8 hrs post infection and incubated for 16 hrs followed by compound washout and further incubated for 24 hrs by immunofluorescence staining based microscopic assay; assay type: functional, organism-based
Procedure, shortened: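 Medium was then removed, wells washed three times with Hanks' balanced salt solution, and compound-free medium added; incubation continued 24 h. Read-out by IFU re-infection and anti-MOMP immunofluorescence, as in the IFU protocol.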

Chlamydia trachomatis [4] = assay: (§1) Anti-Chlamydial activity against Chlamydia trachomatis Serovar LGV-L2 infected in Hep2 cells assessed as reduction in size and number of chlamydial inclusion at 5.2 to 50 ug/ml treated at 8 hrs post-infection and 24 hrs later re-infecting fresh Hep2 cells monolayer with infected cells and measured at 24 hrs post re-infection by immunofluorescence staining based microscopy analysis; assay type: functional, organism-based
Procedure, shortened: (§2)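 HEp-2 cells in DMEM with 10% FBS, infected with C. trachomatis L2 at MOI 1. Compounds added 8 hpi in triplicate; DMSO stocks at 50 mg/mL. At 24 hpi lysates collected in sucrose storage medium, frozen at −80 °C, and used to infect fresh HEp-2 monolayers in 10-fold dilutions. After 24 h, stained with goat anti-MOMP and Alexa488 secondary. Inclusions counted in 15 fields at 20x; IFU = mean count per field corrected for dilution.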

[5] = molecular target: ATP-dependent Clp protease proteolytic subunit (Escherichia coli (strain K12)) (UniProt P0A6G7); assay: Activation of recombinant Escherichia coli ClpP assessed as induction of casein degradation at 0.1 to 1 uM using FITC-labelled casein as substrate pretreated with enzyme for 30 mins followed by substrate addition and measured every 3 mins for 3 hrs in absence of AAA+ chaperone by fluorescence based tecan-plate reader assay
Procedure, shortened: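 Recombinant C-terminal His6-tagged ClpP, expressed in a clpAPX-null E. coli strain and purified (mammalian ClpP without mitochondrial signal, codon-optimized). ClpP at 1 or 0.1 μM (E. coli), 1 μM (human, mouse) or 6 μM (chlamydial ClpP1 and ClpP2) preincubated with compound or DMSO, 30 min, 32 °C, in HEPES pH 7.6/KCl/MgCl2/DTT/glycerol buffer. 20 μM FITC-casein then added. Fluorescence (ex 490/em 525 nm) read every 3 min for 3 h. At least three runs on at least two protein preparations.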

Chlamydia trachomatis [6] = assay: as §1, with “Anti-chlamydial” for “Anti-Chlamydial”, “in” for “in size and number of”, “chlamydial growth by measuring decrease in” for “chlamydial”, “inclusion forming units” for “inclusion”; assay type: functional, organism-based; procedure, shortened: as §2
[7] = Hepatic intrinsic clearance in human liver microsomes at 1 ug/ml measured per kg body weight up to 60 mins by LC-MS/MS analysis; assay type: ADME, Microsome; conditions: 1 h

ATP-dependent Clp protease proteolytic subunit (Escherichia coli (strain K12)), sequence (P0A6G7 whole entry): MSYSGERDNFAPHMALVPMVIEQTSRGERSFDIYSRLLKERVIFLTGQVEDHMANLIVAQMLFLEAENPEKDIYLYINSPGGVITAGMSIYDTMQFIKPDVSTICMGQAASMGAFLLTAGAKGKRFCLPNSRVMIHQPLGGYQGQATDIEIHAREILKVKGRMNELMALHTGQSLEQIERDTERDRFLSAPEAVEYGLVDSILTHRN

CC(C)(C(=O)N1CCN(Cc2ccc(Cl)cc2)CC1)S(=O)(=O)c1ccc(C(F)(F)F)cn1
Drug metabolism [1]: Metabolite_Detected
cytotoxicity at 24 h, 50 ug/ml [2]: 50%
inhibition (Chlamydia trachomatis [3]): Active
inhibition (Chlamydia trachomatis [4]): Active
Activity [5]: Active
inhibition (Chlamydia trachomatis [6]): Active

CC(C)(C(=O)NCCCc1ccccc1)S(=O)(=O)c1ccc(C(F)(F)F)cc1
CLH [7]: 891 mL/min/kg

— ChEMBL document CHEMBL4342502, “Synthesis and Antichlamydial Activity of Molecules Based on Dysregulators of Cylindrical Proteases” (J Med Chem, 2020)
